These results are taken from ChEMBL document CHEMBL4138262, “Antineoplastic Agents. 606. The Betulastatins” (2018).

Molecules are shown by their SMILES. In brackets after ≈: the same amount, converted by molar mass. Where only a bound is given, the exact number is not on record here.

Common to all, as to type: functional
One experiment has as its system BXPC-3. As to the kind of experiment: Growth inhibition of human BxPC3 cells after 48 hrs by SRB assay. To be noted: BXPC-3, 48 h. The method, boiled down: (§1)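 Cells in RPMI1640 with 5% fetal bovine serum were seeded in 96-well plates and incubated 24 h before serial dilutions of compound were added. After 48 h, plates were TCA-fixed, stained with sulforhodamine B and read on a microplate reader. Five serial dilutions were tested, with optical density in duplicate per end point. GI50 was calculated from optical density as the concentration halving net protein increase.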
For orientation: The SRB assay estimates cell density from bound dye.

For another experiment, the system named is MCF7. The experiment in a line: Growth inhibition of human MCF7 cells after 48 hrs by SRB assay. The settings on record: MCF7, 48 h. The essentials: as §1
Another experiment has as its system SF-268. As to the kind of experiment: Growth inhibition of human SF268 cells after 48 hrs by SRB assay. To be noted: SF-268, 48 h. The essentials:
as §1

A further experiment concerns NCI-H460. As to the kind of experiment: Growth inhibition of human NCI-H460 cells after 48 hrs by SRB assay. To be noted: NCI-H460, 48 h. The essentials:
as §1

In a further experiment the test system is KM-20L2. As to the kind of experiment: Growth inhibition of human KM20L2 cells after 48 hrs by SRB assay. To be noted: KM-20L2, 48 h. The method, boiled down: as §1
The test system of the next experiment is DU-145. As to the kind of experiment: Growth inhibition of human DU145 cells after 48 hrs by SRB assay. To be noted: DU-145, 48 h. The essentials: as §1

Usually GI50 stands for the concentration giving 50% growth inhibition. Consider `CC[C@H](C)[C@@H]([C@@H](CC(=O)N1CCC[C@H]1[C@H](OC)[C@@H](C)C(=O)NCCN1C(=O)[C@]23CCC(C)(C)C1[C@@H]2[C@H]1CC[C@@H]2[C@@]4(C)CC[C@H](OC(C)=O)C(C)(C)[C@@H]4CC[C@@]2(C)[C@]1(C)CC3)OC)N(C)C(=O)[C@@H](NC(=O)[C@H](C(C)C)N(C)C)C(C)C`, for which the GI50 with BXPC-3 came out at 3.8 µg/mL (≈ 3.39 µM); with MCF7, 3.6 µg/mL (≈ 3.21 µM); in the experiment with SF-268 it was 1.3 µg/mL (≈ 1.16 µM); in the experiment on NCI-H460, 5.1 µg/mL (≈ 4.55 µM); with KM-20L2, 3.1 µg/mL (≈ 2.76 µM); in the experiment on DU-145 it was 0.39 µg/mL (≈ 0.348 µM).

As for `C=C(C)[C@@H]1CC[C@]2(COC(C)=O)CC[C@]3(C)[C@H](CC[C@@H]4[C@@]5(C)CC/C(=N/O)C(C)(C)[C@@H]5CC[C@]43C)[C@@H]12`, the GI50 was 10.4 µg/mL (≈ 20.9 µM) in the experiment on BXPC-3; 5.9 µg/mL (≈ 11.9 µM) in the experiment with MCF7; greater than 10 µg/mL in the experiment with SF-268; greater than 10 µg/mL with NCI-H460; 14.1 µg/mL (≈ 28.3 µM) with KM-20L2; greater than 10 µg/mL in the experiment with DU-145.

For `C=C(C)[C@@H]1CC[C@]2(CO)CC[C@]3(C)[C@H](CC[C@@H]4[C@@]5(C)CC[C@H](O)C(C)(C)[C@@H]5CC[C@]43C)[C@@H]12` [BETULIN], the GI50 in the experiment with BXPC-3 is 9.3 µg/mL (≈ 21 µM); in the experiment with MCF7, greater than 10 µg/mL; in the experiment with SF-268, greater than 10 µg/mL; in the experiment with NCI-H460, 7.4 µg/mL (≈ 16.7 µM); with KM-20L2 it was greater than 10 µg/mL; in the experiment on DU-145, greater than 10 µg/mL.
